Assay results collected from several papers.
Compare with care: the assays were run in different laboratories.
MTNR1B: Melatonin receptor type 1B (MTNR1B, Homo sapiens, UniProt P49286)
PDE4D: 3',5'-cyclic-AMP phosphodiesterase 4D (PDE4D, Homo sapiens, UniProt Q08499)

Structure (SMILES)	target	test	test system	setting	endpoint	value
COc1ccc2cccc(C(CO)CNC(=O)CF)c2c1 (stereo not drawn)	MTNR1B	GTPγS binding, agonist, radiometric		cell membranes	Emax	99%
C=C(C)[C@@H]1CC=C2C(=CC[C@]3(C)[C@@H]([C@@H](CCC=C(C)C)C(=O)O)[C@H](O)C[C@@]23C)[C@@]1(C)CCC(=O)O	PDE4D	enzyme activity, inhibitor, radiometric		50 µM	inhibition	51.7%
Cc1nn(C)cc1-c1nc2c(N3CCN(Cc4ccc(Cl)cc4)CC3)c(Cl)cnc2[nH]1	Mitogen-activated protein kinase 7 (MAPK7, Homo sapiens, UniProt Q13164)	binding, competition with immobilised ligand		1 µM	remaining binding	100%
COc1ncccc1-c1cnn2ccc(N3CCN(C(=O)OC(C)C)CC3)nc12	Serine/threonine-protein kinase MAK (MAK, Homo sapiens, UniProt P20794)	binding, competition with immobilised ligand		1 µM	remaining binding	100%
NC(=O)c1cccc(-c2cccc(OC(=O)NC3CCCCC3)c2)c1	Liver carboxylesterase 1 (CES1, Homo sapiens, UniProt P23141)	enzyme activity, inhibitor		pH 7.4	kinact/KI	4500 M⁻¹ s⁻¹
CC1(C)[C@@H](O)CC[C@]2(C)[C@H]3C(=O)C=C4[C@@H]5C[C@@](C)(C(=O)O)CC[C@]5(C)CC[C@@]4(C)[C@]3(C)CC[C@@H]12	PDE4D	enzyme activity, inhibitor, radiometric		50 µM	inhibition	42.4%
CC[C@H](C)[C@@H]1NC(=O)[C@@H]2CSSC[C@H](NC(=O)[C@@H](NC(=O)CN)[C@@H](C)O)C(=O)N[C@@H](CC(N)=O)C(=O)N[C@@H]([C@@H](C)O)C(=O)N3CCC[C@H]3C(=O)NCC(=O)N[C@H]3CSSC[C@H](NC(=O)[C@H](CCSC)NC(=O)[C@H](CC(C)C)NC(=O)[C@H](CCCNC(=N)N)NC(=O)CNC(=O)CNC(=O)[C@H](CC(=O)O)NC1=O)C(=O)NCC(=O)N[C@@H](CCC(=O)O)C(=O)N[C@@H]([C@@H](C)O)C(=O)N[C@H](C(=O)N[C@H](C(=O)NCC(=O)O)C(C)C)CSSC[C@H](NC(=O)[C@H]([C@@H](C)O)NC3=O)C(=O)N[C@@H](CO)C(=O)N[C@@H](Cc1c[nH]c3ccccc13)C(=O)N1CCC[C@H]1C(=O)N[C@@H](C(C)C)C(=O)N2	Prothrombin (F2, Homo sapiens, UniProt P00734)	binding, SPR			koff	~0.001 s⁻¹
O=C(O)c1cc(O)c2c(c1)C(=O)c1cccc(O)c1C2=O	PDE4D	enzyme activity, inhibitor, radiometric		50 µM	inhibition	9.01%
Nc1ncc(-c2nc(N3CCOCC3)nc(N3CCOCC3)n2)c(C(F)F)n1	PDE4D	enzyme activity, inhibitor		10 µM	remaining activity	75%
COc1ccc2[nH]cc(CCNC(=O)CI)c2c1	MTNR1B	β-arrestin recruitment, agonist	MT2	90 min	Emax	92%
O=C(O)c1ccccc1O	PDE4D	enzyme activity, inhibitor, radiometric		50 µM	inhibition	3.34%
CCN(CC)CCCC[C@H](NC(=O)[C@H](CC(C)C)NC(=O)[C@H](C)NC(=O)[C@H](Cc1ccccc1)NC(=O)c1ccc(C(C)(C)C)cc1)C(=O)N[C@@H](CO)C(=O)OC	Prostaglandin E2 receptor EP4 subtype (PTGER4, Homo sapiens, UniProt P35408)	ligand displacement, radioligand		10 µM	remaining binding	95.2%
